Assay results reported in article PMC5858514 (Theranostics, 2018).

Columns and labels:
[1] = Toxicity in the therapy study: body weight and histopathology; format: in vivo, mice
Method in brief: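 Female nude mice bearing MDA-MB-231 tumors, n = 5 per group with a PBS (pH 7.4) control. They received 6 mg/kg PTX equivalent i.v. by tail vein, three doses every other day. Body weight was recorded every other day. Liver and kidneys were excised for pathology.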

[2] = system: U87MG cells; assay: Apoptosis study, Annexin V-FITC/PI flow cytometry; format: cell-based, human; conditions: 24 h
Method in brief: (§1)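 Annexin V-FITC/PI apoptosis assay. Media: MDA-MB-231 in L-15, OVCAR3 in DMEM, U87MG in MEM; all with 10% FBS, 37 °C, 5% CO2. Cells in 6-well plates got 200 μL of 1 mg/mL test compound for 24 h, then two PBS (pH 7.4) washes. Binding buffer, propidium iodide and Annexin V-FITC were added before flow cytometry. Q2 was early apoptotic and Q4 late apoptotic; Q2+Q4 was taken as […].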

[3] = system: MDA-MB-231, OVCAR3, and U87MG cell lines; assay: Cell viability MTT assay, three tumor cell lines stated together; format: cell-based, human; conditions: maximum / at the highest dose
Method in brief: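 MTT viability assay. Cells at 5 × 10^3 per well, kept at 37 °C, 5% CO2 with 10% FBS: MDA-MB-231 in L-15, OVCAR3 and 293T in DMEM, U87MG in MEM. Test compound from 3 pM to 1.6 nM for 24 h, six replicates. MTT (5 mg/mL stock) added for 4 h, medium replaced with DMSO, absorbance read at 490 nm.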

[4] = system: MDA-MB-231 tumor; assay: In vivo antitumor activity; set-up: species or system mice; conditions: three i.v. injections every other day, 6 mg/kg PTX equivalent
Method in brief: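 Female BALB/c nude mice were fed a folate-deficient diet for 6 days, then given MDA-MB-231 cells at the right axillary fossa. Treatment began at tumor volumes of 80–150 mm3, n = 5 per group, with a PBS (pH 7.4) control. Dosing was 6 mg/kg PTX equivalent by tail vein, three injections every other day. Tumor volume was measured every other day. Excised tumors were assayed for CD46 protein.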

[5] = system: MDA-MB-231 cells; assay: Apoptosis study, Annexin V-FITC/PI flow cytometry; format: cell-based, human; conditions: MDA-MB-231, 24 h
Method in brief: as §1

[6] = system: OVCAR3 cells; assay: Apoptosis study, Annexin V-FITC/PI flow cytometry; format: cell-based, human; conditions: OVCAR3, 24 h
Method in brief: as §1

CC(=O)O[C@H]1C(=O)[C@@]2(C)[C@H]([C@H](OC(=O)c3ccccc3)[C@]3(O)C[C@H](OC(=O)[C@H](O)[C@@H](NC(=O)c4ccccc4)c4ccccc4)C(C)=C1C3(C)C)[C@]1(OC(C)=O)CO[C@@H]1C[C@@H]2O [PTX, paclitaxel]
histopathological examination (H&E) of liver and kidneys / major organs ([1]; after treatment, compared with control group): no distinct pathologic changes | body weight loss ([1]; day 21 post initial treatment, 6 mg/kg i.v. x3): 0.65 ± 0.02 g | change in body weight ([1]; over the study period, 6 mg/kg PTX equivalent i.v. x3): significant decrease | cells undergoing early apoptosis (Q2) [2]: 29.8% | late apoptotic cells (Q4) [2]: 3.1% | cell inhibition ratio [3]: 63% | tumor volume inhibition [4]: 41.04% | cells undergoing early apoptosis (Q2) [5]: 33.8% | late apoptotic cells (Q4) [5]: 1.3% | cells undergoing early apoptosis (Q2) [6]: 21.8% | late apoptotic cells (Q4) [6]: 2.5%
